High-throughput results deposited in PubChem BioAssay by several laboratories.
Only some compounds are listed: those with a hit (about 1.5% of all), similar ones and a draw of the others.
ZTA DNA inh – counter-screen for EBNA-1 inhibitors: inhibitors of Epstein-Barr virus ZTA | inhibition, % at 11 µM | 320,000 tested, 0.15% active | ZTA-DNA binding, fluorescence polarization; in the data active = inhibition above about 33%
LANA-H2B inh – blocks KSHV LANA binding to histone H2A/H2B. AID 2629. cell-free LANA-H2A/H2B peptide, fluorescence polarization. Q9QR71. inhibition, % (concentration not given with the values). 320,000 tested, 0.6% active; in the data active = inhibition mostly above about 10%, no sharp cut-off; inactive = mostly below about 6.7%
Target sequence (Q9QR71 whole entry, looked up): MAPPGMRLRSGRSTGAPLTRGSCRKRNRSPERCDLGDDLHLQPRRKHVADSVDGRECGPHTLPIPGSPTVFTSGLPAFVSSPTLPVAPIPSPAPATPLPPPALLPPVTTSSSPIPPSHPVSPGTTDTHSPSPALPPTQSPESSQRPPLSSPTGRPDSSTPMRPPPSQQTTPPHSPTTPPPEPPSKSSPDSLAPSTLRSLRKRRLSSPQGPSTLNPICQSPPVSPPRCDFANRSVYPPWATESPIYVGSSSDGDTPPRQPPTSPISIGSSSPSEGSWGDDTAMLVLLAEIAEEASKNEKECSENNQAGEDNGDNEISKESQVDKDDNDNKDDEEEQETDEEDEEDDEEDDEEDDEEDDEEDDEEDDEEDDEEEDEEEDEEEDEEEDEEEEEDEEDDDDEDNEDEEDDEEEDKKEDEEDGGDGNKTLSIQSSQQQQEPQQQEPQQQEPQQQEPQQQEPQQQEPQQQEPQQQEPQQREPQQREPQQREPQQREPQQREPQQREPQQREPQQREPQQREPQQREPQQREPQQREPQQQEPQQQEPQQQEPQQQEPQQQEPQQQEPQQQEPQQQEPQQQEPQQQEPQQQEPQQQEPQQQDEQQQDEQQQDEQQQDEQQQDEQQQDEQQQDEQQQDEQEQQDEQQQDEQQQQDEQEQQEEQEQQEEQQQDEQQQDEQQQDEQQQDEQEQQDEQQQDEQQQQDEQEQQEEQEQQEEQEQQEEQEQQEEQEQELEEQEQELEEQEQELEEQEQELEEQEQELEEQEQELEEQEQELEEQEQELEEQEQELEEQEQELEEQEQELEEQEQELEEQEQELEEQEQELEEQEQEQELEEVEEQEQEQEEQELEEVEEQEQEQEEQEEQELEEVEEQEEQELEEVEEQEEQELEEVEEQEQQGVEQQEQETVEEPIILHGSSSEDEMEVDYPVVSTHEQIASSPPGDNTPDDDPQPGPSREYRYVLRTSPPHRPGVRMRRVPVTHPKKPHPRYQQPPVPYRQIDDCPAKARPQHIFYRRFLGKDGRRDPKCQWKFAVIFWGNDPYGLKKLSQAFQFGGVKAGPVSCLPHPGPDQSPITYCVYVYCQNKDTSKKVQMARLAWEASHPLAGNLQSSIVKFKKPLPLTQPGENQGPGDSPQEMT
Bfl-1 A1 inh – inhibitors of the anti-apoptotic protein A1, read as caspase activation; MEF A1-2A-BIM cells, Caspase-Glo 3/7 luminescence, 3 h; percent of clofoctol response, vehicle zero; caspase activation, % (test concentration not listed); 330,000 tested, 0.066% active; AID 2462;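 active = over half of replicate activation scores above 10%, or exactly half above 10 with the replicate mean above 10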
CSN inh – blocks human CSN-mediated cullin deneddylation; Q92905; Purified CSN, SCF-Nedd8-OG deneddylation, fluorescence polarization; inhibition, % at 12.5 µM; 360,000 tested, 0.38% active;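 active = pattern-corrected inhibition above about 35%, with an unprinted fluorescence ratio check between 0.5 and 1.5, limit read from the data, passing the limit was not always enough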
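Test system: Human Csn5 produced in HEK293T cells | Compound: 12.5 µM single point | Times: 90 min, room temperature | Signal: Fluorescence polarization readout | Read-out basis: % inhibition of substrate cleavage by Csn5 | Controls: no-enzyme wells high, enzyme-with-substrate wells low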
HNF4A DNA FP – change in binding of human HNF4 alpha to DNA | HNF4a-FITC DNA binding, fluorescence polarization, 1 h | activity change, % at 10 µM | 360,000 tested, 0.3% active; in the data active = activity change above about 30%, passing the limit was not always enough
EBNA-1 inhibitor – blocks EBNA-1 binding to DNA. 300,000 tested, 0.34% active. EBNA-1 DNA binding, fluorescence polarization. inhibition, % at 14.8 µM; in the data active = inhibition above about 28%
HNF4a DNA conf – change in binding of human HNF4 alpha to DNA, retest; shares compounds with HNF4A DNA FP; HNF4A-FITC DNA binding, fluorescence polarization, 1 h; activity change, % at 12.5 µM; 210 tested, 99% active; AID 1224897; call rule not given here
Of the large screens only hits and unclear results are named; the others gave an inactive call (follow-up assays come after a bar, where shown).

Cc1cc(=O)oc2cc(NC(=O)c3cccc(F)c3)ccc12	CSN inh 42, HNF4A DNA FP 41 | HNF4a DNA conf 35
CN(C)c1ccc(-c2sc(Nc3ccccc3)n[n+]2-c2ccc(F)cc2)cc1	HNF4A DNA FP 69 | HNF4a DNA conf 80
C#CCNC(=O)c1cc(-c2ccccc2)sc1N	HNF4A DNA FP 67 (no result: ZTA DNA inh, LANA-H2B inh, Bfl-1 A1 inh, EBNA-1 inhibitor) | HNF4a DNA conf 80
CC(C)[C@@H](NC(=O)C1CCC(CNC(=O)[C@H](Cc2ccccc2)NC(=O)OC(C)(C)C)CC1)C(=O)O (stereo partly drawn)	none (no result: ZTA DNA inh, EBNA-1 inhibitor)
O=C(NC1CCCC1)c1cccc2c1C(=O)c1ccc(N3CCCCC3)cc1S2(=O)=O	HNF4A DNA FP 52 (no result: EBNA-1 inhibitor) | HNF4a DNA conf 54
COc1cccc(CNCc2cc(OC)cc(OC)c2)c1	none
Cc1ccc2sc(N(CCCN(C)C)C(=O)c3nc4ccccc4s3)nc2c1C	CSN inh 107, HNF4A DNA FP 217 | HNF4a DNA conf 205
CC1CCN(c2ccc3c(c2)S(=O)(=O)c2cccc(C(=O)O)c2C3=O)CC1	none (no result: ZTA DNA inh, EBNA-1 inhibitor)
Cc1nnc(SCC(=O)NC2CCCC(C)C2C)n1N (stereo not drawn)	none (no result: ZTA DNA inh, EBNA-1 inhibitor)
O=C(NC1CCCCC1)c1cccc2c1C(=O)c1ccc(N3CCCC3)cc1S2(=O)=O	none (no result: ZTA DNA inh, EBNA-1 inhibitor)
CCCCOC(=O)Nc1cc(Cl)ccc1C	none
Cc1ccccc1C(=O)/C=C1/SCC(=O)N1C	CSN inh 46, HNF4A DNA FP 38 | HNF4a DNA conf 59
Cc1cc(C)n2c(NCc3ccccc3)c(-c3cc4ccccc4o3)nc2n1	HNF4A DNA FP 61 (no result: ZTA DNA inh, LANA-H2B inh, Bfl-1 A1 inh, EBNA-1 inhibitor) | HNF4a DNA conf 65
O=C(CN1C(=O)NC2(CCCC2)C1=O)Nc1ccc(Cl)cc1F	none
COc1cc2c(c(OC)c1OC)-c1ccc(SC)c(=O)cc1C(NC=O)CC2 (stereo not drawn)	none (no result: ZTA DNA inh, LANA-H2B inh, Bfl-1 A1 inh, EBNA-1 inhibitor)
CN1C(=O)/C(=C\C=C2/CCCN2C)N(C)C1=S	HNF4A DNA FP 62 | HNF4a DNA conf 93
COc1ccc(/C=C2\SC(=S)N(C(Cc3ccccc3)C(=O)O)C2=O)cc1 (stereo not drawn)	none (no result: ZTA DNA inh, LANA-H2B inh, Bfl-1 A1 inh, EBNA-1 inhibitor)
Cc1cc(C)c2c(N)c(C(=O)c3ccc(Cl)cc3)sc2n1	none
Nc1nnc(SCc2nc3scc(-c4ccccc4)c3c(=O)[nH]2)s1	HNF4A DNA FP 45 | HNF4a DNA conf 56
O=C(/C=C/c1ccc(OCCCF)cc1)Nc1ccnc(-c2cccnc2)n1	HNF4A DNA FP 36 | HNF4a DNA conf 52
O=C(c1ccc([N+](=O)[O-])s1)N1CCc2ccccc21	HNF4A DNA FP 67 | HNF4a DNA conf 53
N#CCC(=O)Nc1ccc(C(=O)NCC(c2ccco2)N2CCCCC2)cc1 (stereo not drawn)	CSN inh 42, HNF4A DNA FP 67 | HNF4a DNA conf 44
CC1Nc2ccc(C(=O)NC3CCCCC3)cc2NC1=O (stereo not drawn)	CSN inh 57, HNF4A DNA FP 61 | HNF4a DNA conf 49
CN(C(=O)COC(=O)c1ccc([N+](=O)[O-])cc1N)c1ccccc1	CSN inh 42, HNF4A DNA FP 43 | HNF4a DNA conf 92
CC(C)NC(=O)C1(C)CN(S(C)(=O)=O)CC(=O)N1CCc1ccc(O)cc1 (stereo not drawn)	none (no result: ZTA DNA inh, LANA-H2B inh, Bfl-1 A1 inh, EBNA-1 inhibitor)
COC(=O)c1ccc2c(=O)n(CCCCCC(=O)NCc3ccccc3)c(=O)[nH]c2c1	none
Cc1nnc2sc(-c3ccc(NC(=O)c4ccc(-c5ccc(Cl)cc5Cl)o4)cc3)nn12	HNF4A DNA FP 103 | HNF4a DNA conf 46
COc1ccc(-n2c(O)c(/C=N/NS(=O)(=O)c3cc(C)ccc3C)c3ccccc3c2=O)cc1OC	none
O=c1cc(CN2CC(O)Cc3ccc4ccccc4c32)nc2sccn12 (stereo not drawn)	none
OC(COc1ccc(C2C=CCC2)cc1)CN1CCCCC1 (stereo not drawn)	HNF4A DNA FP 42 | HNF4a DNA conf 39
CCS(=O)(=O)Nc1cccc(C2=NN(S(=O)(=O)CC)C(c3ccccc3)C2)c1 (stereo not drawn)	HNF4A DNA FP 55 | HNF4a DNA conf 79
Cc1ccc(/C(O)=C2/C(=O)C(=O)N(c3ccccn3)C2c2cccc([N+](=O)[O-])c2)cc1 (stereo not drawn)	none
Cc1cc(C)cc(NC(=O)/C=C/c2ccc([N+](=O)[O-])s2)c1	none
Cc1ccc(S(=O)(=O)N2Cc3ccccc3CC2C(=O)NC(C)(C)C)cc1 (stereo not drawn)	none
O=C(N/N=C/c1cc2ccccc2nc1Cl)/C(=C/c1cccs1)NC(=O)c1ccccc1	HNF4A DNA FP 47 | HNF4a DNA conf 50
CCCCOc1ccccc1NC(=O)CSc1nnnn1C(C)(C)C	none
CC1CCN(c2ccc3c(c2)S(=O)(=O)c2cccc(C(=O)NC4CCCCC4)c2C3=O)CC1	HNF4A DNA FP 40 (no result: EBNA-1 inhibitor) | HNF4a DNA conf 40
C/C=C/C=N/Nc1nc(C)cc(=O)[nH]1	none
COC(=O)[C@H]1[C@H]2C[C@@H]3c4[nH]c5cc(OC)ccc5c4CCN3C[C@H]2C[C@@H](OC(=O)c2ccc(N)cc2)[C@@H]1OC	HNF4A DNA FP 43 | HNF4a DNA conf 65
C#CCOCCOCCOCCNc1nc(N2CCN(C(=O)[C@H](CCCCN)n3cc([C@@H](N)C(C)CC)nn3)CC2)nc(N2CCN(C(=O)[C@H](CCCCN)n3cc([C@@H](N)CC(C)C)nn3)CC2)n1 (stereo partly drawn)	CSN inh 69, HNF4A DNA FP 72 | HNF4a DNA conf 112
COc1ccc(O[C@H]2C=C[C@@H](c3ccccc3)O[C@@H]2CO/N=C(\C)CCC(=O)OC[C@H]2O[C@H](c3ccccc3)C=C[C@@H]2Oc2ccc(OC)cc2)cc1	none (no result: CSN inh, HNF4A DNA FP)
